Test results reported in ChEMBL document CHEMBL2046351, “Discovery of cyclic sulfone hydroxyethylamines as potent and selective β-site APP-cleaving enzyme 1 (BACE1) inhibitors: structure-based design and in vivo reduction of amyloid β-peptides” (J Med Chem, 2012).

Assays:
MDR1 (human) [1] = assay: Efflux ratio of permeability from basolateral to apical over apical to basolateral side of MDCK cells expressing human MDR1 at 5 uM after 2 hrs by LC/MS analysis; type: ADME, cell-based, Canis lupus familiaris; conditions: dog
Method in brief: (§1)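 MDCK cells retrovirally transduced with human MDR1, seeded on transwells ≥3 days; bidirectional transport at 5 μM, 2 h, 37 °C, LC/MS quantitation. Papp = (dQ/dt)/(A·C0), A 0.11 cm2; ER = Papp B>A / Papp A>B. Means of at least three experiments.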

MDR1 (human) [2] = assay: Apparent permeability across MDCK cells expressing human MDR1 at 5 uM after 2 hrs by LC-MS analysis; type: ADME, cell-based, Canis lupus familiaris; conditions: dog; method in brief: as §1
Beta-secretase 1 [3] = target: T1, Beta-secretase 1 (Homo sapiens, UniProt P56817)
T1 sequence (P56817 whole entry): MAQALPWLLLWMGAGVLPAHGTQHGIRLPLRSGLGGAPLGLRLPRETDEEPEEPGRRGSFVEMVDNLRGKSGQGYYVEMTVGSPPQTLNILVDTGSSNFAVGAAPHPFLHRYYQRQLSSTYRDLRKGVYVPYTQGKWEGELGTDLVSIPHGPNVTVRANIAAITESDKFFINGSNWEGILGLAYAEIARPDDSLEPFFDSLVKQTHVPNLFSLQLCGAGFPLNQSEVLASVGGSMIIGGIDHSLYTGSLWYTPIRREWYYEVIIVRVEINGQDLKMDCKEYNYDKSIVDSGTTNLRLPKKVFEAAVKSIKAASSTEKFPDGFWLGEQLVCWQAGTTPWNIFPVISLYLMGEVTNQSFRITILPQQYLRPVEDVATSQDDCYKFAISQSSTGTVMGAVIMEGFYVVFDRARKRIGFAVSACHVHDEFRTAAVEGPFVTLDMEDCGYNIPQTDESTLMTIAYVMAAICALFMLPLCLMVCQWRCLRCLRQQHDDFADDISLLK

Cathepsin D = Cathepsin D (Homo sapiens, UniProt P07339); assay: Inhibition of human recombinant CatD using Mca-GKPILFFRLK(DNP)-dR-NH2 as substrate after 1 hr by fluorescence analysis
Chain of Cathepsin D (P07339 65-162 limits assumed): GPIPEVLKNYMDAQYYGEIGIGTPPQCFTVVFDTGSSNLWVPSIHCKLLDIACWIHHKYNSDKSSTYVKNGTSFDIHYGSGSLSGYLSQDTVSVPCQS
Chain of Cathepsin D (P07339 169-412 limits assumed): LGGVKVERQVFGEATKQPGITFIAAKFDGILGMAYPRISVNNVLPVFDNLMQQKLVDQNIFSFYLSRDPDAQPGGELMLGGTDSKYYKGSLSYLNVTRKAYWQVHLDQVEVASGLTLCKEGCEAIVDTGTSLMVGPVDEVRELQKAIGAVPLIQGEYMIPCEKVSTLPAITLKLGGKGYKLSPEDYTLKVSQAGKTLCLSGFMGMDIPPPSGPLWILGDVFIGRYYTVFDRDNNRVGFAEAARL

Homo sapiens = species: Homo sapiens; assay: Selectivity index, ratio of IC50 for human recombinant CatD to IC50 for human recombinant BACE1
[4] = Drug uptake in APP51/16 transgenic mouse blood at 180 umol/kg, po measured 4 hrs post dosing by LC/MS/MS analysis; type: ADME, organism-based; conditions: read-out: Drug uptake
Method in brief: (§2)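 APP51/16 transgenic mice given oral gavage (10 mL/kg); blood and forebrain taken at 4 h postdose. Blood extracted by acetonitrile precipitation; brain homogenized in water, then acetonitrile-precipitated. LC-MS/MS quantitation against weighted linear calibration of analyte/internal standard area ratio.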

Mus musculus [5] = assay: Antialzheimer activity in APP51/16 transgenic mouse expressing human APP51/16Npa and mouse Thy1 assessed as reduction in brain C99 level reduction at 180 umol/kg, po measured 4 hrs post dosing; type: functional; set-up: scale not given: the % may be the effect or the level left
Method in brief: (§3)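 Hemizygous APP51/16 mice (human APP751 wild-type under murine Thy-1 cassette, C57BL/6 background) gavaged (10 mL/kg), decapitated at 4 h. Forebrain homogenized in TBS with protease inhibitors, 1% TX-100 extract, spun 100000 rpm 30 min 4 °C. Aβ40 by 6E10 electrochemiluminescence immunoassay against spiked nontransgenic extract standards; C99 by APP-C8 western blot, densitometry. Two-tailed Student's t test versus vehicle.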

Mus musculus [6] = assay: Antialzheimer activity in APP51/16 transgenic mouse expressing human APP51/16Npa and mouse Thy1 assessed as reduction in amyloid beta (1 to 40) reduction at 180 umol/kg, po measured 4 hrs post dosing; type: functional; set-up: scale not given: the % may be the effect or the level left; method in brief: as §3
Brain [7] = assay: Drug uptake in APP51/16 transgenic mouse brain at 180 umol/kg, po measured 4 hrs post dosing by LC/MS/MS analysis; type: ADME, organism-based; conditions: in vivo; method in brief: as §2
[8] = AUC (0 to infinity) in C57BL/6 mouse at 2 umol/kg, iv dosed in N-methyl pyrrolidone/blank plasma (10:90 v/v) by LC/MS/MS analysis; type: ADME, organism-based; set-up: dose 2 umol/kg, time infinity, route intravenous
Method in brief: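 Male C57BL/6 mice got a single injection into the saphenous vein under light anaesthesia at 5 mL/kg. Blood was taken at 5 and 30 min and 1, 2, 4, 6 and 8 h (n = 3 per time). Blood was extracted by acetonitrile precipitation and quantified by LC-MS/MS against a weighted linear calibration. AUC came from noncompartmental analysis with 1/Y weighting.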

[9] = AUC (0 to infinity) in C57BL/6 mouse at 30 umol/kg, po dosed in carboxymethyl cellulose 0.5% w/v in water/Tween 80 (99.5/0.5, v/v) by LC/MS/MS analysis; type: ADME, organism-based; set-up: dose 30 umol/kg, route oral, time infinity; conditions: in vivo
Method in brief: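 Male C57BL/6 mice were dosed by oral gavage at 10 mL/kg. Blood was sampled at 0.25, 0.5, 1, 2, 4 and 6 h postdose, extracted by acetonitrile precipitation and quantified by LC-MS/MS (typical LLOQ 0.4 ng/mL). AUCinf was obtained by noncompartmental analysis of concentration–time profiles, weighting 1/Y, with at least three terminal log-linear points.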

[10] = Blood clearance in C57BL/6 mouse at 2 umol/kg, iv dosed in N-methyl pyrrolidone/blank plasma (10:90 v/v) by LC/MS/MS analysis; type: ADME, organism-based
Method in brief: (§4)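 Male C57BL/6 mice, saphenous vein injection under light anesthesia, 5 mL/kg. Blood at 5, 30 min and 1, 2, 4, 6, 8 h; brain at 5 min, 1, 4, 8 h; n = 3/time. LC-MS/MS after acetonitrile precipitation (brain water-homogenized). Noncompartmental analysis, 1/Y weighting, terminal slope from ≥3 points.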

[11] = Ratio of drug uptake in brain to blood in C57BL/6 mouse at 60 umol/kg, po dosed in carboxymethyl cellulose 0.5% w/v in water/Tween 80 (99.5/0.5, v/v) measured 1 hr post dosing by LC/MS/MS analysis; type: ADME, organism-based
Method in brief: (§5)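 Male C57BL/6 mice dosed by oral gavage, 10 mL/kg. Blood sampled 0.25, 0.5, 1, 2, 4, 6 h; brain at 1 and/or 4 h; n = 3 per time. Blood acetonitrile-precipitated, brain water-homogenized then precipitated; LC-MS/MS with weighted linear calibration.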

[12] = Volume of distribution at steady state in C57BL/6 mouse at 2 umol/kg, iv dosed in N-methyl pyrrolidone/blank plasma (10:90 v/v) by LC/MS/MS analysis; type: ADME, organism-based; conditions: read-out: Vdss; method in brief: as §4
[13] = Drug uptake in C57BL/6 mouse blood at 60 umol/kg, po dosed in carboxymethyl cellulose 0.5% w/v in water/Tween 80 (99.5/0.5, v/v) measured 4 hrs post dosing by LC/MS/MS analysis; type: ADME, organism-based; conditions: read-out: Drug uptake; method in brief: as §5
[14] = Ratio of drug uptake in brain to blood in C57BL/6 mouse at 60 umol/kg, po dosed in carboxymethyl cellulose 0.5% w/v in water/Tween 80 (99.5/0.5, v/v) measured 4 hrs post dosing by LC/MS/MS analysis; type: ADME, organism-based; method in brief: as §5
[15] = Half life in C57BL/6 mouse at 2 umol/kg, iv dosed in N-methyl pyrrolidone/blank plasma (10:90 v/v) by LC/MS/MS analysis; type: ADME, organism-based; method in brief: as §4
Brain [16] = assay: Drug uptake in C57BL/6 mouse brain at 60 umol/kg, po dosed in carboxymethyl cellulose 0.5% w/v in water/Tween 80 (99.5/0.5, v/v) measured 4 hrs post dosing by LC/MS/MS analysis; type: ADME, organism-based; conditions: in vivo; method in brief: as §5
[17] = Drug uptake in C57BL/6 mouse blood at 60 umol/kg, po dosed in carboxymethyl cellulose 0.5% w/v in water/Tween 80 (99.5/0.5, v/v) measured 1 hr post dosing by LC/MS/MS analysis; type: ADME, organism-based; conditions: read-out: Drug uptake; method in brief: as §5
[18] = Oral bioavailability in C57BL/6 mouse at 30 umol/kg dosed in carboxymethyl cellulose 0.5% w/v in water/Tween 80 (99.5/0.5, v/v) by LC/MS/MS analysis; type: ADME, organism-based; conditions: in vivo
Method in brief: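 Oral gavage (10 mL/kg) to male C57BL/6 mice with iv reference segment (2 μmol/kg, NMP/blank plasma 10:90). Noncompartmental analysis of LC-MS/MS blood profiles, 1/Y weighting; %F = dose-normalized oral AUC / dose-normalized iv AUC × 100, assuming linear pharmacokinetics between doses.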

Brain [19] = assay: Drug uptake in C57BL/6 mouse brain at 60 umol/kg, po dosed in carboxymethyl cellulose 0.5% w/v in water/Tween 80 (99.5/0.5, v/v) measured 1 hr post dosing by LC/MS/MS analysis; type: ADME, organism-based; conditions: in vivo; method in brief: as §5
Beta-secretase 1 [20] = target: T1, Beta-secretase 1; assay: Inhibition of human BACE-1 mediated amyloid beta 40 release in Chinese hamster CHO cells expressing human wild-type APP
Cytochrome P450 3A4 = Cytochrome P450 3A4 (Homo sapiens, UniProt P08684); assay: Inhibition of CYP3A4; type: ADME
Chain of Cytochrome P450 3A4 (P08684 whole entry): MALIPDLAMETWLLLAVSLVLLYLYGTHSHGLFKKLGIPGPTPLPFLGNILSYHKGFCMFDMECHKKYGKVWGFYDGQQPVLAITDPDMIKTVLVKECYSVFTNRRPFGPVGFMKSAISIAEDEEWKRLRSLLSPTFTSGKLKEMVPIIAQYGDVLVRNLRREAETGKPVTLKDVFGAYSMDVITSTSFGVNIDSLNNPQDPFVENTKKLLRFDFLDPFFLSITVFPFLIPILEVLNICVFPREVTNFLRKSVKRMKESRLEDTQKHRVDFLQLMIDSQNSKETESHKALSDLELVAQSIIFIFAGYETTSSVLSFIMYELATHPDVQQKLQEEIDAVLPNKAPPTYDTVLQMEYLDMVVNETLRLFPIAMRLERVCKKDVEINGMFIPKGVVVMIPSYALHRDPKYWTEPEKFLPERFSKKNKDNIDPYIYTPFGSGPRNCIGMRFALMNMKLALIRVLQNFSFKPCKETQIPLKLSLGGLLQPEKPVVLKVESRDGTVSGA

SMILES	efflux ratio at 2 h, 5 µM (MDR1 (human) [1])	Papp at 2 h, 5 µM (MDR1 (human) [2])	IC50 (Beta-secretase 1 [3])	IC50 (Cathepsin D)	Ratio IC50 (Homo sapiens)	other results
COC[C@@H](Oc1cc(C[C@@H]2CS(=O)(=O)C[C@H](NCc3cccc(C(C)(C)C)c3)[C@H]2O)cc(F)c1N)C(F)(F)F		13 ×10⁻⁶ cm/s		250 nM		concentration at 4 h [4]: 7.3 µM; Activity (Mus musculus [5]): 48%; Activity (Mus musculus [6]): 31%; Drug uptake (Brain [7]): 1.9 nmol/g
CC(C)(C)c1cccc(CN[C@H]2CS(=O)(=O)C[C@@H](Cc3ccc(N)c(Br)c3)[C@@H]2O)c1	2	13 ×10⁻⁶ cm/s	140 nM	720 nM	5	AUC(0-inf) [8]: 4.09 µM·h; AUC(0-inf) [9]: 6.43 µM·h; clearance [10]: 8.1 mL/min/kg; Kp at 1 h [11]: 0.5; Vd [12]: 1.6 L/kg; concentration at 4 h [13]: 2.98 µM; Kp at 4 h [14]: 0.6; half-life [15]: 4 h; Drug uptake (Brain [16]): 1.92 nmol/g; concentration at 1 h [17]: 4.07 µM; bioavailability [18]: 10%; Drug uptake (Brain [19]): 2.17 nmol/g
CC(C)(C)c1cccc(CN[C@H]2CS(=O)(=O)C[C@@H](Cc3cc(F)c(N)c(Br)c3)[C@@H]2O)c1	2	13 ×10⁻⁶ cm/s	55 nM	340 nM	5	
CCCN1CCC[C@@]12CCN([C@@H](C)C(=O)N[C@@H](Cc1ccccc1)[C@H](O)CNCc1cccc(C(C)C)c1)C2=O	23	11 ×10⁻⁶ cm/s				IC50 (Beta-secretase 1 [20]): 10 nM
CCc1cc(C[C@@H]2CS(=O)(=O)C[C@H](NCc3cccc(C(C)(C)C)c3)[C@H]2O)cc(F)c1NC(C)=O	41	17 ×10⁻⁶ cm/s	8 nM	2300 nM	> 100	
CC(C)(C)Cn1cc(CN[C@H]2CS(=O)(=O)C[C@@H](Cc3cc(F)c(N)c(OC(C(F)(F)F)C(F)(F)F)c3)[C@@H]2O)cn1	46	16 ×10⁻⁶ cm/s	36 nM	2810 nM		IC50 (Cytochrome P450 3A4): 6700 nM
CC(C)(C)c1cccc(CN[C@H]2CS(=O)(=O)C[C@@H](Cc3cc(F)c(N)c(OCC(F)F)c3)[C@@H]2O)c1	10	22 ×10⁻⁶ cm/s	6 nM	680 nM	> 100	concentration at 4 h [4]: 12.2 µM; Activity (Mus musculus [5]): 32%; Activity (Mus musculus [6]): 18%; Drug uptake (Brain [7]): 2.1 nmol/g

The remaining compounds from weak to strong by IC50 (Cathepsin D), led by results:

efflux ratio at 2 h, 5 µM (MDR1 (human) [1])	Papp at 2 h, 5 µM (MDR1 (human) [2])	IC50 (Beta-secretase 1 [3])	IC50 (Cathepsin D)	Ratio IC50 (Homo sapiens)	SMILES	other results
2	7 ×10⁻⁶ cm/s	45 nM	5200 nM	> 100	CCCOc1cc(C[C@@H]2CS(=O)(=O)C[C@H](NCc3cccc(C(C)(C)C)c3)[C@H]2O)ccc1N	
6	12 ×10⁻⁶ cm/s	44 nM	2530 nM		Nc1c(F)cc(C[C@@H]2CS(=O)(=O)C[C@H](NCc3cccc(OC(F)(F)F)c3)[C@H]2O)cc1OC(C(F)(F)F)C(F)(F)F	IC50 (Cytochrome P450 3A4): 9200 nM
1	21 ×10⁻⁶ cm/s	350 nM	2520 nM	5	CC(C)(C)c1cccc(CN[C@H]2CS(=O)(=O)C[C@@H](Cc3ccc(N)c(F)c3)[C@@H]2O)c1	
3	18 ×10⁻⁶ cm/s	24 nM	1030 nM	40	CCOc1cc(C[C@@H]2CS(=O)(=O)C[C@H](NCc3cccc(C(C)(C)C)c3)[C@H]2O)cc(F)c1N	concentration at 4 h [4]: 9 µM; Activity (Mus musculus [5]): 54%; Activity (Mus musculus [6]): 34%; Drug uptake (Brain [7]): 3.1 nmol/g
